Measurements reported in PMC3123137 (Journal of immunology (Baltimore, Md. : 1950), 2011).
Entries after “also recorded” stand apart in the source; their conditions may differ. Bridge positions count the residues as written; N and C are the ends. Ends that are not written are not given here.

Key:
[1] = molecular target: T1, factor H (Homo sapiens, UniProt P08603); experiment: ELISA, binding of purified factor H to immobilized peptide; settings: summary statement
How it was run: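 Streptavidin (10 μg/ml in PBS) was coated overnight at 4°C and blocked with 2% BSA in PBS. Biotinylated test peptide or biotinylated linear compstatin control was added at 10 μg/ml for 30 min at RT. Purified human factor H was serially diluted in PBS from 2.5 μg/ml and bound for 1 h. Detection used goat anti-human factor H pAb, then HRP anti-goat IgG. Means ± SD, representative of three experiments.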

[2] = tested on: sheep erythrocytes; experiment: Hemolytic assay; type: cell-based
How it was run: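 Sheep erythrocytes washed in VBS–5 mM Mg2+/EGTA; cell amount set by water-lysis titration to give OD405 ~1. Serially diluted test compound or anti-factor H SCR19–20 mAb mixed with cells and human lepirudin plasma (1:10 in VBS–Mg2+/EGTA), 37°C, 1 h, shaking. Lysis read as supernatant OD405 after centrifugation. Run ≥3 times with different donors' plasma; means ± SD of a representative run.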

[3] = tested on: alternative pathway of complement; experiment: Inhibition of biomaterial-induced AP activation by immobilized peptide; type: biochemical, human
[4] = molecular target: T1, factor H; experiment: Factor H capture from lepirudin plasma by immobilized peptide; type: binding; settings: no streptavidin-biotin conjugation
[5] = molecular target: fH1–4 (Homo sapiens, UniProt P08603); experiment: Monoclonal phage ELISA, N-terminal fragment; type: binding; settings: phage clone; coated wells, 1 h room temperature, anti-M13 HRP/ABTS
Sequence of fH1–4 (P08603 19-264): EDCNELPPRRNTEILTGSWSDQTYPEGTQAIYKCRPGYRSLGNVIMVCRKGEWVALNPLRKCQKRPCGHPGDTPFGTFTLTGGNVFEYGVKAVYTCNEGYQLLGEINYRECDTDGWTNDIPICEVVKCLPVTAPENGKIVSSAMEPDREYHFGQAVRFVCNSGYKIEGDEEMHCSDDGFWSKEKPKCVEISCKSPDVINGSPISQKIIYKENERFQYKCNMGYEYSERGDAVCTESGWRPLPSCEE
How it was run: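 Wells were coated overnight at 4°C with recombinant factor H SCR1–4 (5 μg/ml in PBS), with BSA wells in parallel, then blocked with 5% milk in PBST for 1 h. Amplified single third-round plaques were bound for 1 h at RT and washed six times with PBST. Detection used HRP anti-M13 mAb with ABTS. An unrelated cyclic-peptide phage served as control, and C3b as negative control.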

[6] = tested on: factor H cofactor activity; experiment: Factor H cofactor activity assay; type: biochemical, human; settings: peptide expressed as fusion protein with phage PIII domain (Supplemental Fig. 2)
[7] = tested on: complement activation; settings: cited from earlier work
[8] = tested on: plasma proteins; settings: ref [56], [57]; cited from earlier work
[9] = tested on: various cells; settings: ref [11], [58], [59]; cited from earlier work
[10] = tested on: cells; settings: soluble inhibitor or heparin-coated surface; ref [8]–[11]; cited from earlier work
[11] = tested on: immune cells; settings: addition to blood, hemodialysis; ref [15]; cited from earlier work

T1 sequence (P08603 19-1231): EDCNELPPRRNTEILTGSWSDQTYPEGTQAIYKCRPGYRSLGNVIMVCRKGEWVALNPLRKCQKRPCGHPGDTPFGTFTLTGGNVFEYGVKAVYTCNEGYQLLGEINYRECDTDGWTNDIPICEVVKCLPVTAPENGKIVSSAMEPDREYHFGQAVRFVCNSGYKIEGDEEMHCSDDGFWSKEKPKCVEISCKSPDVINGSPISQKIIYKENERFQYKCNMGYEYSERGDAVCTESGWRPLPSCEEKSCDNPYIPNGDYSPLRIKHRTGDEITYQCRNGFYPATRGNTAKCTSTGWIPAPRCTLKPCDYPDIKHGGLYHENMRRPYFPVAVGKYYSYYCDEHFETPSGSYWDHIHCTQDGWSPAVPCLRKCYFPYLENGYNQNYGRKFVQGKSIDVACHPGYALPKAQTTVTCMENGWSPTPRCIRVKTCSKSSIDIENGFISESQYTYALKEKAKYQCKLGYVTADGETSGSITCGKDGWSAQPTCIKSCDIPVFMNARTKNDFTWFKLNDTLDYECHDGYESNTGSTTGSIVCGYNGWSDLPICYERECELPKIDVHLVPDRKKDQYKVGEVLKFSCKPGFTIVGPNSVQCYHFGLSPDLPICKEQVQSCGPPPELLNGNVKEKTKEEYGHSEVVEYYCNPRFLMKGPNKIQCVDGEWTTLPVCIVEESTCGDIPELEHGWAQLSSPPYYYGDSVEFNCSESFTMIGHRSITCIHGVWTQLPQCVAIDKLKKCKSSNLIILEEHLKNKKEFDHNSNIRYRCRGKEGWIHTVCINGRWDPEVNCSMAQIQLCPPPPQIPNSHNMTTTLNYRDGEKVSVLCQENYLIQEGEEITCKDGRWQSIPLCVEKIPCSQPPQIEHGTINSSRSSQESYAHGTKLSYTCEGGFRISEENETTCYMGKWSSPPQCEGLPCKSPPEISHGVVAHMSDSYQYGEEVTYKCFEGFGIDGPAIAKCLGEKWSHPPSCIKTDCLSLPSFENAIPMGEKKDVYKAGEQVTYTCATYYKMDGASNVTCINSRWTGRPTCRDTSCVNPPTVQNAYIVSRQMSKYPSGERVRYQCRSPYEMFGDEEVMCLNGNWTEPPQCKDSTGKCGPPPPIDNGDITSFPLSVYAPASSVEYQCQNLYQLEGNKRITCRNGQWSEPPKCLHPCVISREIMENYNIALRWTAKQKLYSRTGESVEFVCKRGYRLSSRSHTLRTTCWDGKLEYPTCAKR

ASSSRCTYDHWCSH (disulfide 6-12 (inferred)) [5C6]
Factor H-capturing activity [1]: high factor H-capturing activity while retaining its functional integrity; also recorded: able to capture factor H at high activity without interfering with its regulatory activity | Lysis of sheep erythrocytes ([2]; 5C6 up to 40 μM, lepirudin plasma 1:10 in VBS–Mg2+/EGTA, 37°C, 1 h, OD405): No lysis | Interference with factor H cell-surface binding / surface recognition ([2]; soluble 5C6 peptide, hemolytic assay (conclusion)): does not interfere with the cofactor activity or cell-surface binding properties of factor H; also recorded: did not interfere with the surface recognition properties of factor H | Inhibition of biomaterial-induced complement activation in undiluted plasma ([3]; immobilized on model biomaterial surface, undiluted lepirudin plasma): substantial inhibition of biomaterial-induced complement activation | Inhibition of complement, peptide coated directly onto polystyrene ([3]; peptide coated directly, no streptavidin-biotin conjugation): Neither factor H binding nor inhibition of complement was seen | Factor H binding, peptide coated directly onto polystyrene [4]: Neither factor H binding nor inhibition of complement was seen

ASSGMCFTKKTVLC (disulfide 6-14 (inferred)) [4A1]
Effect on hemolytic assay as phage PIII fusion protein ([2]; peptide expressed as fusion protein with phage PIII domain (Supplemental Fig. 2)): affected

ASSYDVGYSHDCRF [5-2C6]
Binding to fH1–4 (N-terminal regulatory region) [5]: bound to the N-terminal regulatory region of factor H | Effect on cofactor assay as phage PIII fusion protein [6]: affected

heparin
Dependence of inhibition on factor H capturing ([7]; heparin coating, ref [55]): independent of factor H capturing by heparin | Biomaterial-induced complement activation ([7]; highly concentrated heparin coating, ref [14], [53]–[55]): inhibited biomaterial-induced complement activation | Complement activation at low concentrations in the fluid phase ([7]; ref [14], [60]): may actually enhance complement activation at low concentrations in the fluid phase | Plasma protein binding specificity [8]: broad binding specificity for plasma proteins | Activation of cells [9]: induces activation of various cells | Biomaterial-induced activation and surface adhesion of cells [10]: inhibition of complement activation largely attenuates biomaterial-induced activation and surface adhesion of cells

compstatin
Filter-induced complement response ([7]; addition to blood, hemodialysis, ref [15]): inhibited filter-induced complement response | Activation of immune cells and expression of pro-coagulative factors [11]: subsequent activation of immune cells and the expression of pro-coagulative factors | Biomaterial-induced activation and surface adhesion of cells [10]: inhibition of complement activation largely attenuates biomaterial-induced activation and surface adhesion of cells

B1: decay accelerating factor (CD55): AP regulator immobilized on surfaces (protein, UniProt P08174 35-353, looked up)
Complement decay-accelerating …: DCGLPPDVPNAQPALEGRTSFPEDTVITYKCEESFVKIPGEKDSVICLKGSQWSDIEEFCNRSCEVPTRLNSASLKQPYITQNYFPVGTVVEYECRPGYRREPSLSPKLTCLQNLKWSTAVEFCKKKSCPNPGEIRNGQIDVPGGILFGATISFSCNTGYKLFGSTSSFCLISGSSVQWSDPLPECREIYCPAPPQIDNGIIQGERDHYGYRQSVTYACNKGFTMIGEHSIYCTVNNDEGEWSGPPPECRGKSLTSKVPPTVQKPTTVNVPTTEVSPTSQKTTTKTTTPNAQATRSTPVSRTTKHFHETTPNKGSGTTS
modifications: immobilized on surfaces
Biomaterial-induced complement after immobilization of AP regulators ([7]; immobilized regulator, ref [39]–[41]): attenuated biomaterial-induced complement
